Assays:
[1] = biological target: Lysine-specific demethylase 5A (Homo sapiens, UniProt P29375); test: Inhibition of KDM5A in human A549 cells assessed as increase in H3K4me3 levels after 48 hrs by Western blot analysis; assay type: cell-based
Outline: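 A549 cells (5 × 10^5 per 2 mL well, RPMI1640 with 10% heat-inactivated FBS) exposed 48 h to compounds at 1, 5 or 25 µM. SDS lysates normalised by BCA, separated on 5-20% SDS-PAGE, blotted to PVDF, blocked in 5% milk/TBS-T, probed for H3K4me3, H3K9me3, H3K27me3 and total H3, detected by HRP chemiluminescence.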

[2] = biological target: T1, Lysine-specific demethylase 4A (Homo sapiens) (UniProt O75164); test: Inhibition of human N-terminal His-tagged KDM4A (1 to 350 residues) expressed in Escherichia coli at 50 uM using H3(21-44)-K36(Me3)-GK(Biotin)/2-OG as substrate measured after 1 hr by Alphalisa assay relative to control
T1 sequence (whole entry): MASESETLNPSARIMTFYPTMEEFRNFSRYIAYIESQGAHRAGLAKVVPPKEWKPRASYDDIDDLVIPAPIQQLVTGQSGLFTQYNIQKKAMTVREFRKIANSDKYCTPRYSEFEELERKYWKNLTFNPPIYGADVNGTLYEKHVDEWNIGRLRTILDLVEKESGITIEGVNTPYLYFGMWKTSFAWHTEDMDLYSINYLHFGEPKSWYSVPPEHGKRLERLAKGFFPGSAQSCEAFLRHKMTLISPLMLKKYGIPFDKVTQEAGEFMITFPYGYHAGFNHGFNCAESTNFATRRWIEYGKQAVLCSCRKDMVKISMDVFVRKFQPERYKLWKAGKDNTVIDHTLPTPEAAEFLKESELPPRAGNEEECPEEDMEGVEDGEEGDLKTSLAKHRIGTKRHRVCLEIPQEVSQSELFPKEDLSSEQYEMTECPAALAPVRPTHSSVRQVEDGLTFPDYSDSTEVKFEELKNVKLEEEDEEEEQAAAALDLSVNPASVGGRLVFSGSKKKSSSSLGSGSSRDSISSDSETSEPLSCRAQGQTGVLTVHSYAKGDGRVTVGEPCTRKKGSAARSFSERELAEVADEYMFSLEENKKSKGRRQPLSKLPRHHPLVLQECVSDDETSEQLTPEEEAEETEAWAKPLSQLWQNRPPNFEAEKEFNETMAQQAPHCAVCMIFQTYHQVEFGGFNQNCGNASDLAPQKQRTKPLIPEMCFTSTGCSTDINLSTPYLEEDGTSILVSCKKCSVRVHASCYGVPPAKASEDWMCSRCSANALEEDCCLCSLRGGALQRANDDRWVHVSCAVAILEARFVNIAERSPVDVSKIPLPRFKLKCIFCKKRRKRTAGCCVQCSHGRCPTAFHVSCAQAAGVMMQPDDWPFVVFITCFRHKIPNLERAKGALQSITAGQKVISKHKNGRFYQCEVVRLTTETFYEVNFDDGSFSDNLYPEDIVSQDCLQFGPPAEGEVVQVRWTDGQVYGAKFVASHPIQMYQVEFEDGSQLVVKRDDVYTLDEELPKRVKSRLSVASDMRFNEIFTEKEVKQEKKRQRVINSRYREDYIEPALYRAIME
Outline: (§1)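 AlphaLISA demethylase assay in 50 mM HEPES pH 7.5, 0.1% BSA, 0.01% Tween 20 with DMSO. Enzyme and inhibitor combined, then peptide plus 2-OG (50 µM), Fe(II) (5 µM) and ascorbate (100 µM) in the added mix; 1 h at room temperature with shaking.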

[3] = biological target: T2, Lysine-specific demethylase 2A (Homo sapiens) (UniProt Q9Y2K7); test: Inhibition of human N-terminal FLAG/Avi-tagged KDM2A (2 to 700 residues) expressed in baculovirus infected Sf9 insect cells at 50 uM using H3(21-44)-K36(Me2)-GK(Biotin)/2-OG as substrate measured after 1 hr by Alphalisa assay relative to control; outline: as §1
T2 sequence (whole entry): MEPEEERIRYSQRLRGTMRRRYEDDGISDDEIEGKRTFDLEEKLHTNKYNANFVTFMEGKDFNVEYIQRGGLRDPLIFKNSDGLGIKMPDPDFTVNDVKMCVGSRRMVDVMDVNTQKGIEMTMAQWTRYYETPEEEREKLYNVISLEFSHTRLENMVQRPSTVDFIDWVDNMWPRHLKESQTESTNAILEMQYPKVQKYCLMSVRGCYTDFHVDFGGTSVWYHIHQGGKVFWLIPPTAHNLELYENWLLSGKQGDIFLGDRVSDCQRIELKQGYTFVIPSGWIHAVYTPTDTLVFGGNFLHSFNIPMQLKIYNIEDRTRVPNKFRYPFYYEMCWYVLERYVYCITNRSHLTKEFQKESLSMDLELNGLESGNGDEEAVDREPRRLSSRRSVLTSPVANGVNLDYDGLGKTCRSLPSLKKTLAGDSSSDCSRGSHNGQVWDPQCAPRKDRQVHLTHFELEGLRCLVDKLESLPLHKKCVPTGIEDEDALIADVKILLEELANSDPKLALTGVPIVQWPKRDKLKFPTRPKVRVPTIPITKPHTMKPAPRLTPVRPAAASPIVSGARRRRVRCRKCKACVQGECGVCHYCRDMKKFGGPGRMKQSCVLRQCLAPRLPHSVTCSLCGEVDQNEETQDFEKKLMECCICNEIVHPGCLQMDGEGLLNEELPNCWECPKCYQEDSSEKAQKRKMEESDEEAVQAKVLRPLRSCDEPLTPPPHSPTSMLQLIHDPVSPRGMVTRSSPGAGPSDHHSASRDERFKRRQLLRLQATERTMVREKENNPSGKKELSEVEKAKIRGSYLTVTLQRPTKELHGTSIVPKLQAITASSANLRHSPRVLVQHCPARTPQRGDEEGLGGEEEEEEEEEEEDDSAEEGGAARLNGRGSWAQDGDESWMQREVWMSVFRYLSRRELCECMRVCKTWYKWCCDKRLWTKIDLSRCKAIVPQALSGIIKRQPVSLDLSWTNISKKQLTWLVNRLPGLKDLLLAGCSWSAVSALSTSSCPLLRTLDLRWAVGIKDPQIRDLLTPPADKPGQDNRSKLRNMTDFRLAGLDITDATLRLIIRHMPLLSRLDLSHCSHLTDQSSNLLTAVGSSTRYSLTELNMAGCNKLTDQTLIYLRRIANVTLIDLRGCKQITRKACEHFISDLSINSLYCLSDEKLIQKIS

Lysine-specific demethylase 5A, sequence (P29375 whole entry): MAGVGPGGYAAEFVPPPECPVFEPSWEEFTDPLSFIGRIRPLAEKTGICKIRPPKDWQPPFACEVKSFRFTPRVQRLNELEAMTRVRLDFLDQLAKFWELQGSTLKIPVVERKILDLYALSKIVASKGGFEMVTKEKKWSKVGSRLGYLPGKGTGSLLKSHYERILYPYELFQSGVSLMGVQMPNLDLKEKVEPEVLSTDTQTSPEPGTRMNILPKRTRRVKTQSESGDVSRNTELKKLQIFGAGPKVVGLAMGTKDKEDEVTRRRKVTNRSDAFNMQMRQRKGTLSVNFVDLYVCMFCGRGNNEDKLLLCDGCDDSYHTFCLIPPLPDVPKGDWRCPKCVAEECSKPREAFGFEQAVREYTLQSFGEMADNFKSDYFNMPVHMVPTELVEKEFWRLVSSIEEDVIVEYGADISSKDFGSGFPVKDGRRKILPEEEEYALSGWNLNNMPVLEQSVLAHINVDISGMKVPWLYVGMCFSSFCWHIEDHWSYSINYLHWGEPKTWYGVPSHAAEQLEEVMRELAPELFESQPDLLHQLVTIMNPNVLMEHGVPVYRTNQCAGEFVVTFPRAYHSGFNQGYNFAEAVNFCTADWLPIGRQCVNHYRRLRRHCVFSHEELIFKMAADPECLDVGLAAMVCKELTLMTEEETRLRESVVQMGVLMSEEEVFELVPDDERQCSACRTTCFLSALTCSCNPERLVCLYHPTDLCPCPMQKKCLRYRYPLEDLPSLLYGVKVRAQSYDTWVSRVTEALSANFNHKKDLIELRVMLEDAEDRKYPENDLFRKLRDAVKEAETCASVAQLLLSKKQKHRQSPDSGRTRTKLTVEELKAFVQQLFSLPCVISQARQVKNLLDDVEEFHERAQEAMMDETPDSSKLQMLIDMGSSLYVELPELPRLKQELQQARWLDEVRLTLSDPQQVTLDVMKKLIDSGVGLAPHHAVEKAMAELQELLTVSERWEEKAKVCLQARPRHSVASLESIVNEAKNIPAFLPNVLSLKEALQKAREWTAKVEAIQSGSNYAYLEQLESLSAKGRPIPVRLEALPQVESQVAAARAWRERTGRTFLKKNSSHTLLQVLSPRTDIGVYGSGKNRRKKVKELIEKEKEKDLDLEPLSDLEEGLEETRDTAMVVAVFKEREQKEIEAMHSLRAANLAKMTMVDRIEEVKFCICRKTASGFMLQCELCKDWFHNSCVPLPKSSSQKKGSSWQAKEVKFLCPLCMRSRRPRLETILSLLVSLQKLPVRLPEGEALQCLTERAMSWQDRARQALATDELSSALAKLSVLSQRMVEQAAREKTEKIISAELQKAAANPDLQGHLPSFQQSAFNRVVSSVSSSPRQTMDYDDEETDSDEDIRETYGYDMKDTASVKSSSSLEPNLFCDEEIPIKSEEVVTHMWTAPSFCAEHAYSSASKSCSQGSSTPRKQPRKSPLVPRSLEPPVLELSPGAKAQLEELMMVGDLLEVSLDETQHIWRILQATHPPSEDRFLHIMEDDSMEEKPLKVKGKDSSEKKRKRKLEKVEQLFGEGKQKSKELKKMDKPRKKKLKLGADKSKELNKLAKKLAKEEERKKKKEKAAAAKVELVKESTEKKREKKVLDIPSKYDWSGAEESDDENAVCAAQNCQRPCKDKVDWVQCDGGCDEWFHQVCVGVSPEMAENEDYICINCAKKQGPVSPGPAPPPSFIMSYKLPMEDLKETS

Row | inhibition [1] | inhibition [2] [%] | inhibition [3] [%] | Structure (SMILES)
1 | Dose-dependent effect | 71 | 38.4 | CCCCCCN(C)CCc1ccc(-c2[nH]c3c(C#N)cnn3c(=O)c2C(C)C)cc1
2 | – | 25.4 | 51.7 | CCCCCN(C)CCCCC(=O)N(O)CCC(=O)O
3 | Dose-dependent effect | 32.5 | 13.4 | CCCCCCN(C)Cc1ccc(-c2[nH]c3c(C#N)cnn3c(=O)c2C(C)C)cc1
4 | Dose-dependent effect | 61.1 | 25.7 | CC(C)c1c(-c2ccccc2)[nH]c2c(C#N)cnn2c1=O
